This is an account of results in PMC3163034 (Digestive diseases and sciences, 2011).

Where a name gives a salt, the structure may show the parent alone. A value given as a limit tells only on which side of the number the result lay.

The conditions of series [1]: rats; cited from earlier work.
Series [2] in a line: Ussing-chamber permeability across excised mouse intestinal segments. The class given is in vitro ADME, mice. As to conditions: for Peff, Colon (mean ± SD) / Peff, Small intestine (mean ± SD): 1 mg/ml mucosal side, pH 7.4, 37°C. The procedure, abridged:
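Freshly isolated jejunum and left-sided colon from naive and 7-day DSS-treated mice, mounted with 0.3 cm2 exposed area. Both sides held 5 ml Krebs buffer, pH 7.4, 37°C, gassed with 95% O2/5% CO2. Test compound added mucosally (final 1 mg/ml). Serosal samples taken every 20 min from 0 to 120 min, in triplicate, and measured by LC-MS/MS. Peff = (dC/dt)·V/(A·Co).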

Series [3] is described as follows: Plasma levels of orally administered AT1a antagonists in DSS-treated mice. Type of series: in vivo. As to conditions: 10 mg/kg; for Cmax at 2 h: mouse, plasma, po. The procedure, abridged: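 Mice given DSS for 7 days received test compound orally at 10 mg/kg and were killed 2 h later. Plasma was collected by cardiac puncture, diluted tenfold in mobile phase, and quantified by LC-MS/MS on a C18 column (150 × 2.0 mm, 0.2 ml/min). Data are mean ± SD, n = 5.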

A short description of series [4]: Blood pressure and heart rate by tail-cuff in DSS mice. The class given is in vivo. As to conditions: transanal treatment, compared to naive group. In short, it runs like this: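 Mice received DSS in drinking water for 7 days plus daily transanal test compound (100 or 10 mg/kg/day) suspended in ddH2O, 0.25 ml total, via blunt needle. Naive controls received transanal water only. Heart rate and blood pressure were taken by automated noninvasive tail-cuff on DSS day 6, 1 h before (Pre) and 2 h after (Post) transanal dosing. Data are mean ± SD.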

Series [5] in a line: Colonic mucosa and mesenteric blood flow by laser Doppler perfusion imaging. The class given is in vivo, mice. As to conditions: 7 days of DSS, transanal treatment, n = 6; for Colonic blood flow at the mucosal level: naive 1.91 ± 0.26, mean ± SD; for Mesenteric blood flow: naive 2.82 ± 0.23, mean ± SD. In short, it runs like this: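 After 7 days of DSS in drinking water, with daily transanal test compound (10 or 100 mg/kg/day) or water, and naive controls, mice (n = 6/group) were anesthetized just before harvest. Median laparotomy exposed the mesentery. A […] LDPI beam 12 cm above scanned the mesentery and 2 cm of distal colonic mucosa. Perfusion was normalized to total pixel area (mean ± SD).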

The conditions of series [6]: Normal rat jejunum, Ussing chamber; cited from earlier work.
Setting [7] is: 2 h after oral administration, DSS mice.

In general, Cmax refers to the peak of the concentration-time curve. For the molecule `CCCCc1nc(Cl)c(CO)n1Cc1ccc(-c2ccccc2-c2nn[nH]n2)cc1` [losartan, 2-butyl-4-chloro-1-[[2′-(2H-tetrazol-5-yl)[1,1′-biphenyl]-4-yl]methyl]-1H-imidazole-5-methanol, mono-potassium salt], the “oral 50% effective dose (ED50, blood pressure lowering)” value in series [1] is on record as 0.59 mg/kg. For the same molecule, in series [2] (DSS-treated mice (7 days)), the Peff, Colon (mean ± SD) turned out to be 5.77 ± 3.37 ×10⁻⁶ cm/s and the Peff, Small intestine (mean ± SD) was determined as 5.24 ± 1.4 ×10⁻⁶ cm/s. In series [2] (Normal (naive) mice), this molecule came in with a Peff, Colon (mean ± SD) of 6.4 ± 5.6 ×10⁻⁶ cm/s and a Peff, Small intestine (mean ± SD) of 4.21 ± 1.67 ×10⁻⁶ cm/s. For the same molecule, the peak level in series [3] (Cmax at 2 h) was 117 ± 87 ng/mL. The Heart rate result in series [4] was “not significantly different”. For the same molecule, in series [5], the “Colonic blood flow at the mucosal level” value came to 0.88 ± 0.32 and the Mesenteric blood flow was 1.97 ± 0.58.
Consider `C[C@H](N[C@@H](CCc1ccccc1)C(=O)O)C(=O)N1CCC[C@H]1C(=O)O` [Enalaprilat], for which the “Peff, Small intestine” value in series [6] is 6e+12 ×10⁻⁶ cm/s.
As for `CCOc1nc2cccc(C(=O)O)c2n1Cc1ccc(-c2ccccc2-c2nnn[nH]2)cc1` [candesartan, 2-ethoxy-1-[[2′-(2H-tetrazol-5-yl)[1,1′-biphenyl]-4-yl]methyl]-1H-benzimidazole-7-carboxylic acid], in series [2] (DSS-treated mice (7 days)), the Peff, Colon (mean ± SD) was found to be 5.94 ± 4.41 ×10⁻⁶ cm/s and the Peff, Small intestine (mean ± SD) was 3.85 ± 2.03 ×10⁻⁶ cm/s. Besides, in series [2] (Normal (naive) mice), the Peff, Colon (mean ± SD) was 4.13 ± 3.04 ×10⁻⁶ cm/s and the Peff, Small intestine (mean ± SD) came to 7.85 ± 5.91 ×10⁻⁶ cm/s. Besides, the Cmax at 2 h in series [3] worked out at 569 ± 188 ng/mL. For the same molecule, in series [4], the Heart rate entry was “did decline significantly”. In series [5], the “Colonic blood flow at the mucosal level” value turned out to be 0.92 ± 0.20 and the Mesenteric blood flow turned out to be 1.56 ± 0.33.
Consider `CCCCc1ncc(CO)n1Cc1ccc(-c2ccccc2-c2nn[nH]n2)cc1` [DCL, 2-butyl-1-[[2′-(2H-tetrazol-5-yl)[1,1′-biphenyl]-4-yl]methyl]-1H-imidazole-5-methanol], for which the “oral 50% effective dose (ED50, blood pressure lowering)” value in series [1] is listed as above 100 mg/kg. In series [2] (DSS-treated mice (7 days)), this molecule showed a Peff, Colon (mean ± SD) of 2.66 ± 0.96 ×10⁻⁶ cm/s and a Peff, Small intestine (mean ± SD) of 1.52 ± 1.31 ×10⁻⁶ cm/s. In series [2] (Normal (naive) mice), the Peff, Colon (mean ± SD) came to 1.58 ± 1.24 ×10⁻⁶ cm/s and the Peff, Small intestine (mean ± SD) is 1.37 ± 0.15 ×10⁻⁶ cm/s. Further, the “permeability coefficient compared to other AT1aR-antagonists” value in series [2] (Ussing chamber, both naive- and DSS-treated specimens) is on record as “threefold to sixfold lower”. Besides, in series [3] (setting [7]), the “plasma level compared to candesartan” value is recorded as “over tenfold lower” and the “plasma level compared to losartan” value is recorded as “threefold lower”. Moreover, the Cmax at 2 h in series [3] stood at 37.8 ± 26.4 ng/mL. The Heart rate entry in series [4] is listed as “not significantly different”. In series [5], the “Colonic blood flow at the mucosal level” value is “failed to change” and the Mesenteric blood flow entry is listed as “failed to change”.
